Screens deposited in PubChem BioAssay by Johns Hopkins Ion Channel Center.
Hits are enriched below; roughly 3.1% of the tested compounds scored in any of these assays.
hERG protect = shields human hERG channel from block by proarrhythmic agents | Q12809 | CHO-hERG, FluxOR thallium flux, dofetilide IC70 present | activation (rescue from dofetilide block), less the hit threshold, % at 10 µM | 0.51% of 310,000 active;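 active means activation above the mean of controls blocked by dofetilide plus 5 SD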;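 further: thallium influx through hERG after potassium depolarization seen as dye fluorescence rise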
KCNK9 inh = inhibitors of human KCNK9 two-pore domain potassium channel; HEK293 KCNK9, FluxOR thallium flux fluorescence; active compounds read low; B-score at 10 µM; 1.2% of 310,000 active; AID 488922;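 active means ratio B-score over 3 SD below the library mean, with starting fluorescence within 5 SD of its mean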;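 further: negative B-score means less thallium flux so channel inhibition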
KCNQ1 pot = potentiators or activators of human KCNQ1 potassium channel; P51787; CHO-K1 KCNQ1, thallium flux FluxOR fluorescence; active compounds read high; B-score at 10 µM; 0.35% of 310,000 active; AID 2648;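 active means fluorescence ratio B-score, a plate-corrected score, at least three library SD, with initial intensity B-score within 5 SD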
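Test system: CHO-K1 cells stably expressing KCNQ1 / Medium: assay buffer / Also added: depolarizing K+/Tl+ stimulus, K2SO4 and Tl2SO4 each 12.5 mM in 5x stock / Incubation: 90 min dye loading and 20 min compound exposure, both at room temperature / Signal: thallium influx via FluxOR fluorescence, kinetic imaging / Evaluation: B score of baseline-normalized fluorescence ratio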
KCNQ1 inh = inhibitors of human KCNQ1 potassium channel | AID 2642 | CHO-K1 KCNQ1, FluxOR thallium flux fluorescence; active compounds read high | P51787 | 1.3% of 310,000 active | B-score at 10 µM;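 active means compounds whose thallium flux B-score, printed positive for inhibition, exceeds three library SD while starting fluorescence stays within three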;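 further: channel opened by potassium depolarization with thallium stimulus after 20 min compound exposure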
KCNK3 block = human KCNK3 channel inhibition, primary screen; CHO-KCNK3 thallium flux, FluxOR fluorescence; active compounds read low; 0.84% of 340,000 active; B-score at 10 µM; O14649;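 active means B-score under library mean minus 4 SD, starting fluorescence ratio at most library mean plus 5 SD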;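 further: more negative B-score means stronger inhibition of thallium flux through KCNK3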
KCNQ1 block val = human KCNQ1 channel inhibition, validation assay | shares compounds with KCNQ1 inh | KCNQ1 cell line, FluxOR thallium flux fluorescence | inhibition, % at 10 µM | 93% of 1,600 active | AID 588353;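 active means primary screen active, with duplicate mean exceeding buffer control mean plus 3 SD of buffer wells, cut at about 28% in these data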;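 further: 0% = buffer control ratio and 100% = XE991 inhibitor control ratio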
CHO Tl flux = KCNQ1 inhibitor counter-screen hit in parental CHO cells; parental CHO-K1, FluxOR thallium flux fluorescence ratio; active compounds read low; zero means no signal rise above baseline; AID 588366; fluorescence ratio (Tl flux) at 10 µM; 21% of 1,600 active; shares compounds with KCNQ1 inh;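 active means mean of duplicate thallium-flux fluorescence ratios in parental host cells more than 5 SD below the buffer control mean, cut at about 0.38 in these data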;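 further: ratio is peak minus minimum fluorescence divided by baseline fluorescence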
KCNQ1 APC inh = confirmation of human KCNQ1 potassium channel inhibitors by electrophysiology; shares compounds with KCNQ1 inh; KCNQ1-CHO cells, automated patch clamp current; calls only at 10 µM; 20% of 490 active; AID 624120;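 active means KCNQ1 current drop exceeding 3 SD of negative control wells, seen in both duplicate runs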;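 further: steady state current during a 2 s step from -80 to +40 mV; negative values mean current inhibition and positive values mean potentiation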
KCNQ2 inh = selectivity of KCNQ1 inhibitors: inhibition of rat KCNQ2 channel; AID 651746; KCNQ2 cells, FluxOR thallium flux fluorescence; inhibition, % at 10 µM; 71% of 1,600 active; shares compounds with KCNQ1 inh;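 active means mean percent inhibition of the KCNQ2 thallium signal more than 5 SD above the buffer-only control wells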;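 further: KCNQ2 expressed in CHO cells; 0% = buffer control wells and 100% = XE-991 inhibitor control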
Target sequence (O88943 whole entry, looked up): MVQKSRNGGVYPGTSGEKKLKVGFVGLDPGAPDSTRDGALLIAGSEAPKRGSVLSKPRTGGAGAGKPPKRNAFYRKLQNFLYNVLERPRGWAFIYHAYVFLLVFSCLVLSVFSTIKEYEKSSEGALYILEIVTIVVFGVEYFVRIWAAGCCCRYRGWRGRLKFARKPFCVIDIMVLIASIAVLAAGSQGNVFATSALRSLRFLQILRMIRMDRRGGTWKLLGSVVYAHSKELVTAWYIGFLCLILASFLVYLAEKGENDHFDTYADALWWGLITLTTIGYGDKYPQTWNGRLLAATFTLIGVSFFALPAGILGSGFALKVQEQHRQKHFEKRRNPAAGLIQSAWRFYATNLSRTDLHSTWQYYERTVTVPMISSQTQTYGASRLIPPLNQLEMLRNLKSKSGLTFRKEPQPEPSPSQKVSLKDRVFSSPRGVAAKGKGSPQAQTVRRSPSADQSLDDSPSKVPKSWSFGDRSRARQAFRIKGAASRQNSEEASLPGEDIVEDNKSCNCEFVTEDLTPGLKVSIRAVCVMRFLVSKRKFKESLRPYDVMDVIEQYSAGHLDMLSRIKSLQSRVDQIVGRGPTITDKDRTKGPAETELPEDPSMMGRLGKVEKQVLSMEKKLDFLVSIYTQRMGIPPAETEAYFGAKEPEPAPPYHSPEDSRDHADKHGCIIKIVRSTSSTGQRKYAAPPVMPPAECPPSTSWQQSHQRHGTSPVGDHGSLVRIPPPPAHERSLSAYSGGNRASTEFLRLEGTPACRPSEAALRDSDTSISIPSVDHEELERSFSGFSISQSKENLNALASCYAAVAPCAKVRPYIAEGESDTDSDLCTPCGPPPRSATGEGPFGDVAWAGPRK
KCNQ1 KCNE1 spec = selectivity of KCNQ1 inhibitors: inhibition of human KCNQ1/KCNE1 channel. shares compounds with KCNQ1 inh. KCNQ1/KCNE1 cells, FluxOR thallium flux fluorescence. inhibition, % at 10 µM. 77% of 1,600 active. AID 652147;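 active means mean percent inhibition of duplicate wells above the buffer-only control mean plus 3 SD of those controls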;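 further: 0% = buffer only wells and 100% = XE-991 inhibitor control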
Numbers without * were called inactive; i = inactive; / = no result shown; + = active, no number.

SMILES	hERG protect	KCNK9 inh	KCNQ1 pot	KCNQ1 inh	KCNK3 block	KCNQ1 block val	CHO Tl flux	KCNQ2 inh	KCNQ1 KCNE1 spec	others
COc1ccc(C(NC(=O)C2CCCCC2)c2c(O)ccc3ccccc23)cc1 (stereo not given)	-4.5	i	i	7*	i	81.5*	0.426	88.7%*	92.0%*
COc1ccc(C2c3ccsc3CCN2C(=O)C(C)(C)C)cc1 (stereo not given)	-14.4	i	i	8*	i	116.5*	0.374*	82.0%*	152.0%*
CC(=O)c1ccc(NC(=S)NCCc2cccc(Cl)c2)cc1	-9.9	i	i	i	i	/	/	/	/
Cc1ccccc1Cc1c(C)nc2c(C(=O)NCc3ccc4c(c3)OCO4)cnn2c1C	-5.0	i	i	i	i	/	/	/	/
NC(=O)c1ccccc1OCCOc1ccc(Br)cc1	-0.9	i	i	i	i	/	/	/	/
CC(C)c1ccc(-n2nnnc2SCC(=O)NC2CC2)cc1	/	/	/	/	i	/	/	/	/
CC(=O)c1ccc(OCCCC(=O)Nc2cc(S(=O)(=O)N3CCCCC3)ccc2C)cc1	/	/	/	/	i	/	/	/	/
O=c1ccc2c(-c3ccccc3)c3ccc(O)cc3oc-2c1	-50.5	i	i	24*	i	+	0*	i	i
CC1(C)CC(=O)C=C(Nc2ccc(Cl)cc2)C1	-2.2	i	i	i	i	/	/	/	/
Cc1cccc(OCCC(=O)OCC(=O)Nc2c(C)nn(-c3ccccc3)c2C)c1	-19.8	i	i	10*	i	32.5*	0.469	64.3%*	35.5%*
CC(C)Cc1c2c([nH]c(=S)c1C#N)CCCC2	-2.4	i	i	i	i	/	/	/	/
N#Cc1ccc(OCc2cccc(S(=O)(=O)N3CCOCC3)c2)cc1	-7.9	i	i	i	i	/	/	/	/
CC1CCN(CCCNC(=O)c2ccc3c(=O)n(Cc4ccc(Cl)cc4)c(=S)[nH]c3c2)CC1	-44.3	i	i	7*	i	0.0	0.483	i	i
CCN(CC)C(=O)C1c2ccccc2Oc2ccccc21	-22.7	i	i	16*	i	0.0	0.478	77.3%*	71.0%*
CC(C)(C)c1ccc(OCCC(=O)OCC(=O)N2c3ccccc3NC(=O)C2(C)C)cc1	-31.9	i	i	7*	i	120.5*	0.291*	140.3%*	55.5%*
Cc1cc2nc3c(=O)[nH]c(=S)[nH]c3nc2cc1NC(=O)C(F)(F)F	-19.8	-7.24*	i	11*	i	65.5*	0.326*	i	151.0%*
Cc1cccc(N2CCN(CC(O)COc3ccc(Cl)cc3)CC2)c1 (stereo not given)	-9.6	i	i	i	i	/	/	/	/
Cc1ccc(OCCCCn2cnc3ccccc32)c(C)c1	-11.0	i	i	9*	i	115.5*	0.512	74.0%*	81.5%*	KCNQ1 APC inh=i
Cc1ccc(NC(=O)c2sc3nc(C)nc(N4CCN(c5ccccn5)CC4)c3c2C)c(C)c1	-12.9	i	i	8*	i	84.5*	0.465	97.3%*	98.5%*
COc1ccc(OC(C)C(=O)NC2CCCCCCC2)cc1 (stereo not given)	-3.8	i	i	i	i	/	/	/	/
COc1ccccc1N1C(=O)C2CCC(c3ccccc3)CC2C1=O (stereo not given)	-12.2	i	i	i	i	/	/	/	/
COc1ccccc1NC(C#N)c1ccccc1OCc1ccccc1 (stereo not given)	-16.8	i	i	7*	i	99.5*	0.384	96.3%*	135.0%*	KCNQ1 APC inh=i
CCOC(=O)c1cccc(Nc2nc(-c3cccnc3)nc3ccccc23)c1	-18.7	i	i	7*	i	124.5*	0.389	122.0%*	+	KCNQ1 APC inh=i
O=C(O)c1ccccc1NC(=O)c1cc(-c2ccccc2)nc2ccccc12	-31.4	i	i	7*	i	70.0*	0.485	81.7%*	119.5%*
CC1CN(S(=O)(=O)c2cccc(C(=O)OCc3cc(=O)oc4cc(O)ccc34)c2)CC(C)O1 (stereo not given)	-11.5	i	i	i	i	/	/	/	/
SMILES	hERG protect	KCNK9 inh	KCNQ1 pot	KCNQ1 inh	KCNK3 block	KCNQ1 block val	CHO Tl flux	KCNQ2 inh	KCNQ1 KCNE1 spec	others
CC(C)C[C@H](NC(=O)OCC1c2ccccc2-c2ccccc21)C(=O)O	/	/	/	/	i	/	/	/	/
Cc1ccc(C)c(NC(=O)c2cc(-c3cccnc3)nc3ccccc23)c1	-4.9	i	i	7*	i	61.5*	0.467	97.0%*	43.5%*
O=C(NC(=S)Nc1ccccc1N1CCN(C(=O)c2ccccc2)CC1)c1ccccc1F	-13.6	i	i	10*	i	84.0*	0.382	110.3%*	111.5%*
COc1ccc(-c2cc(=NC(CC(C)C)C(=O)O)c3cc(C)ccc3o2)cc1 (stereo not given)	-16.4	i	i	9*	i	70.0*	0.454	i	54.0%*
COc1ccc(-c2cc(-c3ccccc3)nc(SCC(=O)Nc3nccs3)c2C#N)cc1	-12.6	i	i	i	i	/	/	/	/
N#Cc1ccccc1NC(=O)C1SC(=Nc2ccccc2)C(C(=O)Nc2ccc(Cl)cc2)=C1N (stereo not given)	-20.9	i	i	10*	i	112.5*	0.429	97.3%*	82.0%*	KCNQ1 APC inh=i
Cc1cc(=O)[nH]c(SCC(=O)/C=C2\N(C)c3ccccc3C2(C)C)n1	-21.9	i	i	11*	i	106.5*	0.479	87.7%*	79.0%*	KCNQ1 APC inh=i
CCOc1ccc(/C=C2\SC(=S)N(C(C(=O)O)c3ccccc3)C2=O)cc1OC (stereo not given)	-19.1	i	i	i	i	/	/	/	/
O=C(COc1ccc(F)cc1)N1CCC(Cc2ccccc2)CC1	-10.3	i	i	i	i	/	/	/	/
COc1ccc(NS(=O)(=O)c2ccc(-c3coc(C)n3)cc2)cc1OC	-13.0	i	i	8*	i	124.0*	0.516	83.7%*	36.5%*	KCNQ1 APC inh=i
O=S(=O)(NCCCN1CCOCC1)c1ccc(Cl)s1	-6.5	i	i	i	i	/	/	/	/
CC(=O)Nc1cccc(NC(=O)CS(=O)(=O)c2cn(CC(=O)N3CCOCC3)c3ccccc23)c1	-2.9	i	i	i	i	/	/	/	/
COC(=O)CCc1c[nH]c2ccc([N+](=O)[O-])cc12	/	/	/	/	i	/	/	/	/
O=C(N/N=C/c1ccc[nH]1)c1ccc(O)cc1	-5.3	i	i	i	i	/	/	/	/
